Bioassay records from PubChem.
MC4R barr agon – MC4R agonists recruiting beta-arrestin, primary screen, cell-based, luminescence, agonist arm of biased-ligand search | U2OS MC4R beta-arrestin complementation; percent of melanotan II response, DMSO zero | Melanocortin receptor 4 (Homo sapiens), P32245 | activation, % at 8.9 µM | AID 540308, 2011 | actives 0.98% (n = 360,000);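 active means activation above a per-plate cutoff, the mean activation of sample wells on that plate plus 3 SD, cut at about 8% in these data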
Target sequence (P32245 whole entry, looked up): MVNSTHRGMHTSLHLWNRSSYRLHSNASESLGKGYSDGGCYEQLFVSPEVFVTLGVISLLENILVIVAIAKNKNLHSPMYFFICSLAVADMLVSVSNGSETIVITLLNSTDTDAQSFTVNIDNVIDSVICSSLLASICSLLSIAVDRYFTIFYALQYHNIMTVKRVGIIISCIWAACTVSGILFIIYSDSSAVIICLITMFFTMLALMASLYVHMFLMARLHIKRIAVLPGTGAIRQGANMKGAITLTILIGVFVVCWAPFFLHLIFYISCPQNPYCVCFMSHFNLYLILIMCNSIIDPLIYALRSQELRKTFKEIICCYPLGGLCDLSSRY
MC4R antag cAMP – MC4R antagonists of cAMP signaling, primary screen, cell-based, TR-FRET, antagonist arm of biased-ligand search; MC4R-expressing cells, MTII-stimulated cAMP, LANCE TR-FRET; actives 0.48% (n = 360,000); inhibition, % at 6.5 µM; Melanocortin receptor 4 (Homo sapiens), P32245;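 active means inhibition above its plate's cutoff, the mean of tested wells on that plate plus 3 SD, cut at about 29% in these data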;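 further: 0% = Melanotan II alone and 100% = Melanotan II plus saturating MCL0020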
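System: U2OS-MC4R stable cell line; Technique: Eu-cAMP/anti-cAMP TR-FRET, emission 671 nm; Repeats: single well per compound; Also added: Melanotan II; Dosing: one concentration, 6.5 µM nominal; Schedule: 30-min compound, 1-h challenge, 1-h detection, room temperature.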
HTR2A ag – mouse Htr2a agonists via beta-arrestin recruitment, primary screen, cell-based, luminescence; 5-hydroxytryptamine receptor 2A (Mus musculus), P35363; CHO-K1 mHTR2A beta-arrestin complementation; percent of 30 µM serotonin response; activation, % at 7.6 µM; actives 0.66% (n = 360,000);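 active means activation above a run cutoff, the mean activation of all tested compounds plus 3 SD, cut at about 14% in these data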;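 further: 0% = plate median of compound wells and 100% = 30 µM serotonin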
Beta2AR agonist – beta2AR agonists driving receptor internalization, primary screen, cell-based, FAP fluorogen, flow cytometry | response, % (no concentration beside the values) | actives 0.43% (n = 340,000) | Beta-2 adrenergic receptor (Homo sapiens), P07550 | Am2.2-beta2AR cells;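 active means response above a set limit, near 3 SD of response in nonfluorescent compounds, cut at about 42% in these data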
TAAR1 antagonist – human TAAR1 antagonists, primary screen, Fluo-8 calcium fluorescence, CHO RD-HGA16 cells. inhibition, % at 3 µM. AID 624466, 2012. actives 1.5% (n = 360,000). antagonist;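 active means inhibition above a per-plate cutoff, the mean inhibition of test compounds on that plate plus 3 SD, cut at about 49% in these data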;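 further: 0% = DMSO plus EC80 beta-PEA response and 100% = DMSO alone without agonist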
Target sequence (Q96RJ0 whole entry, looked up): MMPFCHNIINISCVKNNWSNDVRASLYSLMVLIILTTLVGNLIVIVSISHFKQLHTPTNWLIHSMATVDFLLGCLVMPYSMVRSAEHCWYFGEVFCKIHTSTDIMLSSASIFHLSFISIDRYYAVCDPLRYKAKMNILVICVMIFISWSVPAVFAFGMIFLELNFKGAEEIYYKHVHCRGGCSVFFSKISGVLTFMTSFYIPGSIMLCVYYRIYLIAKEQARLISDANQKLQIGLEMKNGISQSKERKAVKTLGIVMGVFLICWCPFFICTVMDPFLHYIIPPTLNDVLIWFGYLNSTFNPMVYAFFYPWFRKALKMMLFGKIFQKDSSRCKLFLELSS
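System: CHO RD-HGA16 cells bearing hTAAR1. Reagent: EC80 β-phenethylamine stimulus. Schedule: seeding 17-24 h prior, 75-min 37 °C, 30-min RT dye loading. Signal: Fluo-8 intracellular calcium dye fluorescence, real-time kinetic reads. Read-out: % inhibition from peak post-agonist over basal fluorescence ratio. Benchmarks: vehicle wells and EC80 agonist wells. Replicates: n of 1.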
TAAR1 agonist – human TAAR1 agonists, primary screen, Fluo-8 calcium fluorescence, CHO RD-HGA16 cells. Trace amine-associated receptor 1 (Homo sapiens), Q96RJ0. actives 0.99% (n = 360,000). vehicle wells 0%, saturating PEA agonist 100%. activation, % at 3 µM;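 active means activation above the mean activation of all test compounds in the run plus 3 SD, cut at about 38% in these data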
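Benchmarks: low control DMSO, high control PEA (EC100); System: CHO RD-HGA16 cells carrying human TAAR1 plus Gα16; Detection: Fluo-8 fluorescence, 5 s baseline then 140 s kinetic read; Schedule: 17-24 h plating, Fluo-8 75 min 37 °C, 30 min RT; Read-out basis: % activation from peak over basal fluorescence ratio, DMSO-to-PEA scaled.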
TAAR1 nonsel count – nonselective antagonists in TAAR1 counter-screen cells, counter-screen for hTAAR1 antagonist project, cell-based, fluorescence, calcium; shares compounds with TAAR1 antagonist; counterscreen cell line, antagonist mode; inhibition, % at 3 µM; actives 77% (n = 2,400); AID 651780, 2012; in the data active means inhibition above about 22%;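 further: CHO-Ga16 host cells stimulated with ATP at an EC80 level; 0% = agonist EC80 plus vehicle and 100% = vehicle without agonist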
TAAR1 antag conf – human TAAR1 antagonists, retest of hits, confirmation, cell-based, fluorescence | actives 40% (n = 2,400) | shares compounds with TAAR1 antagonist | TAAR1-expressing cells, fluorescence antagonist read-out | inhibition, % at 3 µM; in the data active means inhibition above about 49%;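 further: CHO-Ga16 host cells challenged with agonist PEA near its EC80; 0% = agonist at EC80 plus vehicle and 100% = vehicle with no agonist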
Ga16 nonsel ag – calcium activation in Ga16-expressing cells, counter-screen for TAAR1 antagonist project, cell-based, fluorescence; shares compounds with TAAR1 antagonist; agonist counterscreen; activation, % at 3 µM; actives 18% (n = 2,400); AID 651953, 2012; in the data active means activation above about 12%;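 further: 0% = vehicle wells and 100% = saturating stimulus response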
TAAR1 ag count – TAAR1 activation by candidate antagonists – cell-based, fluorescence, counter-screen for TAAR1 antagonist project. shares compounds with TAAR1 antagonist. hTAAR1 cell line, agonist mode. activation, % at 3 µM. actives 2% (n = 2,400); in the data active means activation above about 37%;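 further: CHO cells stably expressing TAAR1 with calcium dye readout; 0% = DMSO vehicle and 100% = full agonist response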
Active calls of the source: *; x = no result shown. Most compounds without a hit are left out; they make up all but 4.3% or so of the library.

SMILES | MC4R barr agon | MC4R antag cAMP | HTR2A ag | Beta2AR agonist | TAAR1 antagonist | TAAR1 agonist | TAAR1 nonsel count | TAAR1 antag conf | Ga16 nonsel ag | TAAR1 ag count
O=S1(=O)N[C@@H](Cc2ccccc2)COc2cccc(N3CCN(Cc4ccccc4F)CC3)c21 | x | x | -5 | x | 71* | 10 | 35* | 50* | 10 | 11
COC(=O)c1[nH]c2ccccc2c1NC(=O)CN1CCN(c2cccc(Cl)c2)CC1 | 7 | -19 | 3 | 10 | 62* | 13 | 30* | 47 | 9 | 3
CCN(CC(=O)Nc1c(F)cccc1F)C(=O)C1CCN(c2ncnc3sc(C)c(C)c23)CC1 | -1 | 15 | -7 | 15 | 58* | 13 | 23* | 39 | 8 | 5
Cc1cccc(-c2cc(C(=O)Nc3c(C)n(C)n(-c4ccccc4)c3=O)c3ccccc3n2)c1 | -2 | 4 | 4 | 5 | 70* | 9 | 31* | 47 | 7 | 6
COc1ccc(C2C(C(=O)N3CCN(c4ccccn4)CC3)CC(=O)N2c2ccc(OC)cc2)cc1 (configuration not stated) | 1 | -1 | 4 | -6 | 57* | 20 | 26* | 46 | 13* | 12
COC(=O)C1=C(C)N(Cc2cccc(C(F)(F)F)c2)C(=NCc2ccc(OC)cc2)NC1c1ccc(F)cc1 (configuration not stated) | x | x | x | x | 53* | 31 | 41* | 33 | 15* | 30
CCCN1C(=O)c2cc(C(=O)Nc3ccccc3OC)ccc2C1Nc1ccccc1OC (configuration not stated) | 0 | 1 | 2 | 9 | 60* | 8 | 29* | 43 | 5 | 4
CC(=O)c1cccc(NC(=O)CSc2ccc(-c3ccc4c(c3)OCO4)nn2)c1 | -2 | 10 | -1 | -2 | 54* | 5 | 27* | 35 | 8 | 6
COCCN(CC(=O)Nc1cccc(C)c1C)C(=O)c1cc(-c2ccncc2)nc2ccccc12 | -1 | 19 | -2 | 21 | 74* | 18 | 31* | 56* | 7 | 6
Cc1ccc(S(=O)(=O)Nc2ccc3c(c2)C(=O)N([C@H](C)CO)C[C@H](C)[C@@H](CN(C)Cc2ccccc2)O3)cc1 | 0 | 5 | 6 | -5 | -1 | 3 | x | x | x | x
Nc1ccc(CCNc2ncnc3c2ncn3[C@@H]2O[C@H](CO)[C@@H](O)[C@H]2O)cc1 | -1 | 12 | -2 | 0 | -3 | 0 | x | x | x | x
CC(=O)CCc1ccc(OCC(=O)Nc2cccc(S(=O)(=O)N(C)c3ccccc3)c2)cc1 | 3 | 8 | -4 | 9 | 74* | 10 | 35* | 52* | 11 | 8
O=C(NCCO)c1cccc(Nc2nc(-c3ccccc3)c3cc(Cl)ccc3n2)c1 | 6 | 16 | 6 | -1 | 49* | 10 | 30* | 37 | 5 | 14
CCOC(=O)c1c(NC(=O)CSc2n[nH]c(-c3ccco3)n2)sc(C)c1C | 2 | 1 | 1 | -4 | -40 | 4 | x | x | x | x
COc1cccc2cc(C(C)N(CCCN3CCOCC3)C(=S)Nc3cc(C)ccc3C)oc12 (configuration not stated) | -2 | 10 | -2 | 12 | -30 | -3 | x | x | x | x
Cc1ccc(/C=N\NC(=O)Cc2cccn2C)o1 | -1 | 14 | 0 | -1 | -15 | 5 | x | x | x | x
Cc1noc(C)c1COc1ccccc1C(=O)N1CCN(S(=O)(=O)c2ccccc2C(F)(F)F)CC1 | -3 | 10 | -4 | -3 | 24 | 8 | x | x | x | x
COc1ccc(NC(=O)CN2C(=O)C3CC=CCC3C2=O)cc1Cl (configuration not stated) | -1 | 5 | 5 | x | 5 | 1 | x | x | x | x
CCOC(=O)c1[nH]c2cc3c(cc2c1NC(=O)CN1CCCC1)OCO3 | -1 | -2 | -2 | 4 | -11 | 7 | x | x | x | x
C1CCC(c2nn3c(-c4n[nH]c5c4CCC5)nnc3s2)CC1 | -1 | -4 | 4 | -13 | -9 | -2 | x | x | x | x
O=C(NNS(=O)(=O)c1ccc(Cl)cc1)c1cccs1 | 0 | 2 | 4 | 10 | 16 | 1 | x | x | x | x
COC(=O)C1=C(C)N(Cc2ccc(F)cc2)C(=S)NC1c1cccc(OC)c1 (configuration not stated) | x | x | x | x | 57* | -1 | 24* | 41 | 2 | 3
Cc1n[nH]c(=O)c2c(NC(=O)CSc3nc4ccccc4c(=O)n3CCCO)oc(C)c12 | -5 | -1 | 6 | -4 | -30 | 7 | x | x | x | x
COc1ccc(CCN2C(=O)c3[nH]nc(-c4ccccc4O)c3C2c2cccc(Cl)c2)cc1 (configuration not stated) | 1 | -8 | 7 | 24 | 59* | 12 | 19 | 40 | 8 | 12
CCC(c1nc2ccccc2[nH]1)n1c(C)nc2ccccc21 (configuration not stated) | x | x | x | x | 1 | 2 | x | x | x | x
CC(=O)C[C@H](O)CC(=O)[C@@H]1OC(=O)CCCCCCc2ccccc21 | -3 | -2 | 1 | 3 | 7 | 8 | x | x | x | x
O=C(Nc1ccc2c(c1)CCCN2C(=O)c1ccccc1)c1ccccc1Br | -3 | 5 | -2 | 4 | 66* | 9 | 31* | 47 | 11 | 7
Cc1ccc(OCC(=O)Nc2cccc(-c3nnc(-c4ccccc4)o3)c2)cc1 | 2 | 19 | 2 | 24 | 69* | 15 | 35* | 65* | 7 | 4
